Where no end group is shown, it is not given here.
B2: G2BR peptide (Ube2g2 binding region of gp78, amino acids 574-600) (peptide, UniProt Q9UKV5 574-600, looked up)
peptide: SADERQRMLVQRKDELLQQARKRFLNK
B3: Ube2g2 (enzyme)
chain: MAGTALKRLMAEYKQLTLNPPEGIVAGPMNEENFFEWEALIMGPEDTCFEFGVFPAILSFPLDYPLSPPKMRFTCEMFHPNIYPDGRVCISILHAPGDDPMGYESSAERWSPVQSVEKILLSVVSMLAEPNDESGANVDASKMWRDDREQFYKIAKQIVQKSLGL

How the values were obtained:
Ube2g2 [1] = target: Ube2g2 (UniProt P60604); assay: ITC
UbcH5C = details: ref Brzovic et al., 2006; cited from earlier work
Ube2g2 [2] = target: Ube2g2 (UniProt P60604); assay: NMR titration
Ube2g2:G2BRΔN complex = Ube2g2:G2BRΔN complex (UniProt P60604); assay: NMR titration
Ube2g2Δ96-108 [3] = assay: Ubiquitin loading of Ube2g2Δ96-108; format: biochemical; details: Ube2g2Δ96-108, printed 'almost 75%'; 4 μM G2BR, 30°C
Ube2g2 [4] = target: T1, Ube2g2 (Homo sapiens, UniProt P60604); assay: ITC of Ube2g2 with G2BR peptides; format: binding
T1 sequence (P60604 1-165): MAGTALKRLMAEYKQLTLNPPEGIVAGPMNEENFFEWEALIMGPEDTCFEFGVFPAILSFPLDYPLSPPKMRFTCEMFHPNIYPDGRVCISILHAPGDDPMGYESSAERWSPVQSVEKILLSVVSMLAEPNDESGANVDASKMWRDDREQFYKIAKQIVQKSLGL

gp78 RING finger = assay: Binding of G2BR to gp78 RING finger; set-up: species or system human; details: in the gp78 RING finger:Ube2g2:G2BR complex, separate binding experiments
Ub-GFP-His6 = assay: Ubiquitylation of Ub-GFP-His6 by gp78 cytoplasmic domain constructs; format: biochemical; details: ~500 nM Ub-GFP-His6, Flag-tagged ubiquitin
Procedure, shortened: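 Purified, bacterially expressed Ub-GFP-His6 (~500 nM) served as substrate for glutathione Sepharose-bound GST-gp78 lacking aa 577-643. Reactions were stopped with 2% SDS (final). After 10 min, samples were diluted to 0.1% SDS with 8 M urea in 50 mM Tris pH 7.4. Substrate was recovered on Ni2+ beads, washed, eluted and resolved by SDS-PAGE. In controls, substrate was added after termination; some reactions ran 60 min.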

Ube2g2Δ96-108 [5] = assay: Binding of G2BR to Ube2g2Δ96-108
UbcH5B = assay: Ubiquitylation by HsHRD1, Trc8 and GST-gp78CΔ577-643 with UbcH5B as E2; format: biochemical; details: HsHRD1, Trc8 and GST-gp78CΔ577-643, UbcH5B as E2, G2BR added
Procedure, shortened: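 GST fusions of the HsHRD1 or Trc8 cytoplasmic tails, or of truncated gp78, were bound to glutathione Sepharose. They were incubated 90 min with E1 and the indicated E2, with or without the indicated peptides. Beads were then washed, and bead-bound ubiquitylated material was resolved by SDS-PAGE and immunoblotted with anti-ubiquitin.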

GST-gp78CΔ577-643 = assay: Autoubiquitylation of GST-gp78CΔ577-643 with Ube2g2; format: biochemical, human; details: GST-gp78CΔ577-643, bead-bound, Ube2g2, E1; anti-ubiquitin immunoblot
Procedure, shortened: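 Glutathione Sepharose-bound GST fusion of the gp78 cytoplasmic tail truncated at aa 577, at the start of the G2BR, is incubated 90 min with Ube2g2 and E1, with or without synthetic or recombinant G2BR-derived peptides added in trans. After washing, ubiquitylated bead-bound material is resolved by SDS-PAGE and immunoblotted with anti-ubiquitin.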

Ube2g2:RING finger = assay: Fraction of Ube2g2 bound to gp78 RING finger in discharge reactions; format: binding; details: 8 μM gp78 RING finger, peptide 4 μM
Ube2g2 [6] = target: T1, Ube2g2; assay: NMR titration of Ube2g2 with G2BR peptides; format: binding; details: peptide with Ube2g2, 50 mM Tris, 2 mM TCEP, pH 7.5, 25°C
Procedure, shortened: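 Samples are in 50 mM Tris, 2 mM TCEP, pH 7.5, run at 25°C on 600 and 800 MHz spectrometers with triple-resonance cryoprobes. G2BR peptide is titrated into Ube2g2 and chemical shift perturbations of Ube2g2 resonances are mapped, backed by intermolecular NOESY, to define the binding surface.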

Ube2g2:G2BR complex [7] = target: T2, Ube2g2:G2BR complex (Homo sapiens, UniProt P60604+Q9UKV5); assay: NMR titration of Ube2g2:G2BR complex with gp78 RING finger; format: binding; details: for NMR Exchange timescale: Ube2g2:G2BR complex, pH 7.5, 25°C
T2 sequence (P60604 1-165): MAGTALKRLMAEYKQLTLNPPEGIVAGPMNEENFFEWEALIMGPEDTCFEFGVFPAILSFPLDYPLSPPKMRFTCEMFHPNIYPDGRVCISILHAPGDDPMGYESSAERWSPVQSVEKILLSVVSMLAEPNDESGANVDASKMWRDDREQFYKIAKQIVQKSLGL
T2 sequence (Q9UKV5 574-600 partner limits assumed): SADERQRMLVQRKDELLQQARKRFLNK
Procedure, shortened: (§1)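 Purified gp78 RING finger is titrated into free Ube2g2 or the Ube2g2:G2BR complex in 50 mM Tris, 2 mM TCEP, pH 7.5, at 25°C, using 600 and 800 MHz spectrometers. Shifts of Ube2g2 peaks from free toward bound positions are followed. Kd comes from fitting peak positions against ligand:protein concentration.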

Ube2g2 [8] = target: T1, Ube2g2; assay: Ubiquitin loading of Ube2g2; format: biochemical
Ube2g2:G2BRΔN = assay: NMR titration of Ube2g2:G2BRΔN complex with gp78 RING finger; format: binding; details: Ube2g2 in presence of G2BRΔN, pH 7.5, 25°C
Procedure, shortened: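 For the NMR titration, samples were in 50 mM Tris, 2 mM TCEP, pH 7.5, at 25°C, on 600 and 800 MHz spectrometers with cryoprobes. gp78 RING finger was added stepwise, and Ube2g2 peak shifts from the free toward the bound position were followed. Kd was obtained by fitting peak positions against ligand:protein concentration ratio.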

Ube2g2:G2BR complex [9] = target: T3, Ube2g2:G2BR complex ( | human, UniProt P60604 1-165; Q9UKV5 574-600); assay: NMR titration
T3 sequence 1: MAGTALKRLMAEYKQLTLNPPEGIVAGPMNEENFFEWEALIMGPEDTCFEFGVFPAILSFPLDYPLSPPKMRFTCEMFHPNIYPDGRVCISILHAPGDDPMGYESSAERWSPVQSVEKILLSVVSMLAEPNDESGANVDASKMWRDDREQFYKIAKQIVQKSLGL
T3 sequence 2: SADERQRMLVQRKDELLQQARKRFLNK

Ube2g2 [10] = target: B3; assay: NMR titration
Ube2g2 [11] = target: T1, Ube2g2; assay: NMR titration of Ube2g2 with gp78 RING finger; format: binding; details: Ube2g2 without G2BR, pH 7.5, 25°C
Procedure, shortened: as §1

Ube2g2~Ub = Ube2g2~Ub (Homo sapiens, UniProt P60604); assay: Discharge of ubiquitin from Ube2g2~Ub; format: biochemical; details: 8 μM gp78 RING finger, Ub 80 μM, 50 mM Tris pH 7.4, 25°C
Ube2g2 [12] = target: B3; assay: NMR titration; remark: listed apart in the source
Ube2g2 [13] = target: B3; assay: ITC
Ube2g2 [14] = target: B3; assay: ITC; remark: listed apart in the source
[15] = target: B2; assay: NMR titration

G2BRΔN (peptide)
Kd (Ube2g2 [1]): 0.74 µM | dH (Ube2g2 [1]): -2.34 kcal/mol

ubiquitin
Kd (UbcH5C): ~300 µM

G2BRΔC (peptide)
Kd (Ube2g2 [2]): 192 µM

gp78 RING finger (aa 313-380) (from UniProt Q9UKV5 313-380) (domain or fragment)
Kd (Ube2g2:G2BRΔN complex): 29 µM

SADERQRMLVQRKDELLQQARKRFLNK [G2BR]
decrease of the G2BR effect on ubiquitin loading by deletion of aa 96-108 (Ube2g2Δ96-108 [3]): ~75% | ΔG (free energy change) (Ube2g2 [4]; ITC, 25°C): -10.45 kcal/mol | ΔH (Ube2g2 [4]; ITC, 25°C): -56.3(±0.01) kJ mol^-1 | ΔS (Ube2g2 [4]; ITC, 25°C): -41.8(±0.04) J K^-1 mol^-1T^-1 | higher affinity for Ube2g2 of G2BR than of ubiquitin (Ube2g2 [4]; versus ubiquitin (~300 μM)): over 10,000 fold | RING finger - G2BR direct interaction (gp78 RING finger): do not directly interact | effect of G2BR on ubiquitylation of Ub-GFP-His6 by GST-gp78CΔ577-643 (Ub-GFP-His6): substantially increased | G2BR binding to Ube2g2Δ96-108 (Ube2g2Δ96-108 [5]): G2BR binding was retained | effect on ubiquitylation with UbcH5B (UbcH5B): not increased | effect of peptide in trans on ubiquitylation of truncated gp78 (GST-gp78CΔ577-643): marked increase in ubiquitylation of truncated gp78 | Ube2g2 bound (Ube2g2:RING finger) (Ube2g2:RING finger): > 50% | NMR Exchange timescale (Ube2g2 [6]): slow exchange and slow | increase in affinity between the E2 and RING finger caused by G2BR binding (Ube2g2:G2BR complex [7]; Ube2g2:G2BR versus Ube2g2, abstract): ~ 50 fold | E2 loading with ubiquitin (Ube2g2 [8]; 12°C, with G2BR): almost no detectable loading | effect on rate of E2 loading with ubiquitin (Ube2g2 [8]; 30°C, 4 μM (saturating) peptide, 100 nM E1, Ub K0, versus Scr, average of two experiments): marked decrease in the rate of E2 loading | formation of Ube2g2~Ub (Ube2g2 [8]; in presence of G2BR (discussion)): substantial delay in formation of Ube2g2~Ub

B1: gp78 RING finger (aa 313-380) (domain or fragment, human, UniProt Q9UKV5 313-380, looked up)
chain: KNYLRVVGNMEARFAVATPEELAVNNDDCAICWDSMQAARKLPCGHLFHNSCLRSWLEQDTSCPTCRM
Kd (Ube2g2:G2BRΔN; 50 mM Tris, 2 mM TCEP): 29 µM | NMR Exchange timescale (Ube2g2:G2BRΔN): fast | Kd (Ube2g2:G2BR complex [9]): 3 ± 1 µM | Kd (Ube2g2 [10]): 144 ± 10 µM | NMR Exchange timescale (Ube2g2 [11]): fast exchange | NMR Exchange timescale (Ube2g2 [11]; listed as gp78-RING): fast | loss of Ub-bound Ube2g2 (Ube2g2~Ub): markedly accelerated | NMR Exchange timescale (Ube2g2:G2BR complex [7]): fast exchange | NMR Exchange timescale (Ube2g2:G2BR complex [7]; listed as gp78-RING): fast | decrease of Kd of gp78 RING finger for Ube2g2 in presence of G2BR (Ube2g2:G2BR complex [7]; Ube2g2:G2BR versus Ube2g2): ~ 48 fold

B2
Kd (Ube2g2 [12]): < 1 µM | Kd (Ube2g2 [13]): 0.021 ± 0.004 µM | dH (Ube2g2 [13]): -13.456 ± 0.00239 kcal/mol | stoichiometry N (Ube2g2 [14]): 1

B3
stoichiometry N [15]: 1

From PMC3050579 (Molecular cell, 2009)
